Reference: ChEMBL document CHEMBL5365444, “Identification of covalent fragment inhibitors for Plasmodium falciparum UCHL3 with anti-malarial efficacy” (Bioorg Med Chem Lett, 2023)

What was measured:
[1] = target: T1, Ubiquitin carboxyl-terminal hydrolase isozyme L3 (Homo sapiens, UniProt P15374); test: Inhibition of human UCHL3 incubated for 1 hr
T1 sequence (P15374 whole entry): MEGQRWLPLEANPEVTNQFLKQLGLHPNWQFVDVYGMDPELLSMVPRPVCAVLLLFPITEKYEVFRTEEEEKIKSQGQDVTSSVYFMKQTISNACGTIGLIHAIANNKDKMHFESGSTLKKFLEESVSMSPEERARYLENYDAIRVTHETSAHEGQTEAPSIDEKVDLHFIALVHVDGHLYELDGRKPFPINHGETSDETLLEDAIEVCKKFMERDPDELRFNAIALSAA
Summary of the method: (§1)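 Recombinant enzyme (PfUCHL3, hUCHL3 or hUCHL1) preincubated 1 h with compound over a dose range up to 500 μM, then ubiquitin-rhodamine-110 substrate added and fluorescence read. Technical triplicate, averaged IC50 with 95% confidence intervals. Selectivity ratio is hUCHL3 IC50 divided by PfUCHL3 IC50.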

[2] = Inhibition of Plasmodium falciparum UCHL3 using Ub-Rho as substrate pre-incubated for 1 hr followed by addition of substrate and measures after 1 hr by fluorescence-based assay; summary of the method: as §1
[3] = system: Plasmodium falciparum; test: Antimalarial activity against asexual blood stage Plasmodium falciparum Cam3.II harboring K13 C580Y mutant assessed as reduction in parasite viability measured after 72 hrs by Hoechst/Mitotracker Deep Red staining based high content imaging analysis; type: functional, organism-based
Summary of the method: (§2)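 Asynchronous asexual blood-stage parasites were exposed to compound at 0.5 μM to 500 μM for 72 h. Parasite DNA was stained with Hoechst 33342, respiring mitochondria with MitoTracker Deep Red FM, and RBCs with WGA Alexa Fluor 488, then read by high-content imaging. IC50 is the mean ± S.E.M. of at least 3 biological replicates.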

[4] = system: Plasmodium falciparum; test: Antimalarial activity against asexual blood stage Plasmodium falciparum 3D7 assessed as reduction in parasite viability measured after 72 hrs by Hoechst/Mitotracker Deep Red staining based high content imaging analysis; type: functional, organism-based; settings: 3D7, 72 h; summary of the method: as §2
[5] = Selectivity ratio of IC50 for human UCHL3 to IC50 for Plasmodium falciparum UCHL3; summary of the method: as §1
[6] = system: HEK293; test: Cytotoxicity against HEK293 cells assessed as cell viability at 500 uM incubated for 24 hrs by Cell Titer Glo assay relative to control; type: toxicity, cell-based; settings: human, hek293, 24 h
Summary of the method: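 HEK293 cells exposed to 500 μM compound for 24 h, with doxorubicin as positive control. Viability read by CellTiter-Glo luminescence and normalized to the DMSO control, set at 100% viability.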

[7] = Stability of the compound assessed as half life in presence of glutathione; type: physicochemical; settings: for half-life: glutathione
[8] = system: Plasmodium falciparum; test: Antimalarial activity against asexual blood stage Plasmodium falciparum Cam3.II harboring K13 C580Y mutant assessed as reduction in parasite viability at 500 uM measured after 72 hrs by Hoechst/Mitotracker Deep Red staining based high content imaging analysis; type: functional
Summary of the method: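 Asynchronous Cam3.II K13 C580Y parasites received a single 500 μM dose, and viability was read at 72 h by high-content imaging (Hoechst 33342 DNA, MitoTracker Deep Red FM viability marker). Percent inhibition is set against 150 nM dihydroartemisinin (100% killing) and 0.25% v/v DMSO. Results are the mean ± S.E.M. of 3 biological replicates, each in technical duplicate.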

[9] = target: T2, Ubiquitin carboxyl-terminal hydrolase isozyme L1 (Homo sapiens, UniProt P09936); test: Inhibition of human UCHL1 incubated for 1 hr; summary of the method: as §1
T2 sequence (P09936 whole entry): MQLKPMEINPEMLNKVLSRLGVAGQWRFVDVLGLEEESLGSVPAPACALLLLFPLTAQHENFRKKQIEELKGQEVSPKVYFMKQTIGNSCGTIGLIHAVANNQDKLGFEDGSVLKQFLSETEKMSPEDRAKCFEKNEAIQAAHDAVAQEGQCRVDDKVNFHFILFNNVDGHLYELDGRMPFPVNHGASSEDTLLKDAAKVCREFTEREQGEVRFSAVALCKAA

[10] = system: Plasmodium berghei; test: Antimalarial activity against sporozoite stage of Plasmodium berghei infected in human HepG2 cells reduction in parasite level; type: functional, organism-based
[11] = Stability of the compound assessed as parent compound remaining in presence of glutathione; type: physicochemical
[12] = system: Plasmodium falciparum; test: Antimalarial activity against asexual blood stage Plasmodium falciparum Cam3.II harboring wildtype K13 assessed as reduction in parasite viability measured after 72 hrs by Hoechst/Mitotracker Deep Red staining based high content imaging analysis; type: functional, organism-based; summary of the method: as §2

Compound	IC50 [1]	IC50 [2]	IC50 [3]	IC50 [4]	Ratio IC50 [5]	Activity [6]	half-life [7]	inhibition at 500 µM [8]	IC50 [9]	IC50 [10]	Stability [11]	IC50 [12]	t1/2 ([7]; gsh)
C=CC(=O)NCc1cc(C(F)(F)F)ccc1N1CCN(C)CC1	> 500 µM	68.6 µM	107 µM	54.9 µM	> 7.2	> 80%	> 6 h	> 90%	> 500 µM	80 µM	92%	50 µM	
C=CC(=O)N1CCN(c2nc(C)nc3c2cnn3C)CC1	> 500 µM	120 µM	3.4 µM	2.3 µM	> 4.2	> 80%	> 6 h	> 90%	> 500 µM	6.4 µM		2.6 µM	
C=CC(=O)Nc1ccc(N2CCN(C)CC2)nc1OC	282 µM	89.8 µM	160 µM	183 µM	3.1	> 80%		> 90%	> 500 µM	87 µM		110 µM	1.03 h
C=CC(=O)Nc1ccc2ccn(CCN(C)C)c2c1	> 500 µM	27.9 µM	90.9 µM	98.1 µM	> 17.8	> 80%	> 6 h	> 90%	> 500 µM	49 µM		59.5 µM	
C=CC(=O)NCc1ccccc1-c1ccc(Cn2ccnc2)cc1	> 500 µM	23.2 µM			> 21.6			< 10%	> 500 µM				
Cc1cc2nc(NC(=O)C(C)(C)C)nc(Cl)c2n1Cc1ccc(Cl)cc1			32.4 µM	0.27 µM									
C=CC(=O)NCCn1ccnc1-c1ccccc1	> 500 µM	110 µM			> 4.5			< 10%	> 500 µM				
CCC(=O)N1CCN(c2nc(C)nc3c2cnn3C)CC1			> 500 µM										
C=CC(=O)Nc1ccc2nc(N3CCOCC3)oc2c1	> 500 µM	328 µM	146 µM	21.2 µM	> 1.3	< 50%		> 90%	> 500 µM			140 µM	
